Rows were chosen to be rich in hits. Some 1.7% of all compounds tested hit in one or more screens of this group.
HNF4A DNA FP – change in binding of human HNF4 alpha to DNA | AID 1224865 | actives 0.3% (n = 360,000) | HNF4a-FITC DNA binding, fluorescence polarization, 1 h | activity change, % at 10 µM | P41235; in the data active = activity change above about 30%, passing the limit was not always enough
NR1D1 modulator – Rev-erb alpha (human) modulation; P20393; actives 0.79% (n = 370,000); activity, % at 10 µM; Rev-erbα–FITC-DNA binding, fluorescence polarization, 90 min; AID 1259318;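 active = activity above about 14%, limit read from the data; passing the limit was not always enough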;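 note: 0% = DMSO wells with 35 nM protein and 100% = DMSO wells with 750 nM protein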
TPT1 inhibitor – inhibitors of Candida albicans tRNA 2'-phosphotransferase TPT1; inhibition, % at 5 µM; actives 0.81% (n = 300,000); recombinant caTPT1, FP RNA substrate dephosphorylation; AID 1962;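 active = inhibition above the mean of all tested compounds plus 3 SD, set per screening campaign, cut at about 24% in these data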;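 note: plate controls were DMSO alone for no effect and ferristatin control at 100 nM for full effect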
CSN inh – inhibitors of human CSN-mediated cullin deneddylation | Q92905 | Purified CSN, SCF-Nedd8-OG deneddylation, fluorescence polarization | inhibition, % at 12.5 µM | actives 0.38% (n = 360,000);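 active = pattern-corrected inhibition above about 35%, with an unprinted fluorescence ratio check between 0.5 and 1.5, limit read from the data, passing the limit was not always enough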;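 note: 0% = enzyme with substrate and 100% = substrate without enzyme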
Target sequence (Q92905 whole entry, looked up, one chain of several): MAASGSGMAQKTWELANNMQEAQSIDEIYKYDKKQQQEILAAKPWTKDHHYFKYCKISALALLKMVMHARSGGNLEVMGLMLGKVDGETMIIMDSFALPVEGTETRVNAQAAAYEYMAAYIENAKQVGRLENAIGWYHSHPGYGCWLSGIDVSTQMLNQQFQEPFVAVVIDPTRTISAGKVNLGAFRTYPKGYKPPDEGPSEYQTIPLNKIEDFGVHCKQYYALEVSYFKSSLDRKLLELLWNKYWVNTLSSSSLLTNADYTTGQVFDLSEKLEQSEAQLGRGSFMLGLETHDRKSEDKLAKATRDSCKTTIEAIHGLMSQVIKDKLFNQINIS
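Test system: purified human Csn5 enzyme expressed in HEK293T cells. Amount: 0.24 nM enzyme. Reagent: SCFSkp2-Nedd8OG substrate at 10 nM final. Schedule: 90 min incubation of compound, enzyme and substrate at room temperature. Detection: fluorescence polarization. Read-out: % inhibition of substrate cleavage by Csn5.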
TPT1 inh confirm – TPT1 (C. albicans) inhibition, confirmation. actives 74% (n = 2,400). inhibition, % at 5 µM. shares compounds with TPT1 inhibitor. AID 2149. recombinant caTPT1, fluorescence polarization, RNase T1 coupled;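 active = inhibition above the primary screen limit, the mean inhibition of all tested compounds plus 3 SD, cut at about 25% in these data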
RNase T1 inh – blocks Aspergillus oryzae RNase T1, a TPT1 counter-screen. shares compounds with TPT1 inhibitor. RNase T1 cleavage, fluorescence polarization, 1536-well. inhibition, % at 5 µM. actives 83% (n = 2,400). AID 2153;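 active = inhibition above the solvent-only control well mean plus 3 SD, limit set per screening run, cut at about 23% in these data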;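 note: plate controls were DMSO wells with enzyme for no effect and wells without RNase T1 for full effect; inhibitors block cleavage so intact labeled substrate keeps polarization high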
Target sequence (P00651 whole entry, looked up): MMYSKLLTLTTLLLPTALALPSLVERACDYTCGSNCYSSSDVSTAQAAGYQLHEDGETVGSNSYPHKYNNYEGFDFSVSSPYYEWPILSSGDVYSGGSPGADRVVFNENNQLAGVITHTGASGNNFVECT
* hit, by the source's call.

What do the screens show for `O=C(CN1C(=O)S/C(=C\c2cc(Cl)c(O)c(Cl)c2)C1=O)Nc1ccccc1`?
HNF4A DNA FP: 37.8*; NR1D1 modulator: 3.2; TPT1 inhibitor: 95.6*; CSN inh: 28.7; TPT1 inh confirm: 99.7*; RNase T1 inh: 108.3*

What do the screens show for `CCCC(=O)N1CCC1(C)C(=O)Nc1ccc2scnc2c1` (centres undefined)?
HNF4A DNA FP: 3.5; CSN inh: 2.3

What do the screens show for `COCCN1C(=O)/C(=C/c2ccc(N3CCCC3)cc2)SC1=S`?
HNF4A DNA FP: 127.7; NR1D1 modulator: 14.9; TPT1 inhibitor: 133.4*; CSN inh: 103.5; TPT1 inh confirm: 137.8*; RNase T1 inh: 131.3*

How did CCOC(=O)/C=C1\SCC(=O)N1Cc1nnc(-c2ccccc2Br)o1 do in these assays?
HNF4A DNA FP: 30.9; NR1D1 modulator: 1.7; TPT1 inhibitor: 30.6*; CSN inh: 17.0; TPT1 inh confirm: 31.4*; RNase T1 inh: 40.3*

What do the screens show for `CSc1ccc(CN2CCN(C(=O)CC(C)C)CC2)cc1`?
HNF4A DNA FP: -3.5; NR1D1 modulator: 3.4; TPT1 inhibitor: 25.9*; CSN inh: 1.1; TPT1 inh confirm: 7.0; RNase T1 inh: 12.2

Results for CCCCCCc1ccc(NC(=O)[C@@H]2CC=C[C@@H]3CCN(Cc4ccccc4)C(=O)[C@@H]32)cc1 ?
NR1D1 modulator: 0.3

Results for CC1(C)Cc2c(sc3[nH]c(=S)n(Cc4ccccc4)c(=O)c23)CO1 ?
HNF4A DNA FP: 1.1; TPT1 inhibitor: 2.8; CSN inh: 3.0

Results for Cc1ccc(/C=C2/C(=O)ON=C2c2ccccc2)o1 ?
HNF4A DNA FP: -6.3; NR1D1 modulator: 2.1; TPT1 inhibitor: 33.7*; CSN inh: 16.7; TPT1 inh confirm: 16.7; RNase T1 inh: 25.2*

Results for CCCCC(=O)Nc1ccc(C(=O)Nc2ccc(OC)cc2[N+](=O)[O-])cc1 ?
HNF4A DNA FP: 95.3; NR1D1 modulator: 2.4; TPT1 inhibitor: 27.4*; CSN inh: 130.7; TPT1 inh confirm: 53.5*; RNase T1 inh: 62.8*

What do the screens show for `C=CCCC[C@H]1OC(=O)[C@H](C)NC(=O)[C@H](C(C)C)NC(=O)[C@@H]2CCCN2C(=O)[C@H](Cc2ccccc2)OC(=O)[C@@H](C(C)C)N(C)C(=O)[C@H](C(C)C)NC(=O)C1(C)C`?
NR1D1 modulator: -4.5

What do the screens show for `S=C1NCCOc2ccccc21`?
NR1D1 modulator: 12.6

What do the screens show for `CC(C)(C)NC(=O)C1N(c2cccnc2)C(=O)C2C(C(=O)Nc3ccccc3F)C3(C)C=CC21O3` (centres undefined)?
HNF4A DNA FP: 4.9; NR1D1 modulator: 8.2; TPT1 inhibitor: 73.0*; CSN inh: -3.3; TPT1 inh confirm: 7.3; RNase T1 inh: 10.5

How did COc1cc(/C=C2\C(=O)ON=C2c2ccccc2)cc(Cl)c1O do in these assays?
HNF4A DNA FP: -2.2; NR1D1 modulator: 3.7; TPT1 inhibitor: 35.4*; CSN inh: 2.1; TPT1 inh confirm: 122.7*; RNase T1 inh: 128.0*

What do the screens show for `CCOC(=O)c1cc(C#N)c(SCC(=O)O)[nH]c1=O`?
HNF4A DNA FP: -2.7; NR1D1 modulator: -0.2; TPT1 inhibitor: 0.4; CSN inh: -3.8

Results for CCCCc1ccc(CC2S/C(=C(\C#N)C(=O)N3CCOCC3)N(c3ccccc3)C2=O)cc1 (centres undefined) ?
HNF4A DNA FP: 0.0; NR1D1 modulator: 2.8; TPT1 inhibitor: 34.6*; CSN inh: 1.5; TPT1 inh confirm: 61.9*; RNase T1 inh: 73.7*

What do the screens show for `CSc1nc2ccccc2n1CC(=O)Nc1ccc(C)c(C)c1`?
HNF4A DNA FP: -2.1; NR1D1 modulator: -1.6; TPT1 inhibitor: -0.9; CSN inh: -0.6

Results for CC(CNC(=O)[C@H]1O[C@@H](n2cnc3c(=O)[nH]c(N)nc32)[C@H](O)[C@@H]1O)c1ccccc1 (some centres undefined) ?
NR1D1 modulator: -4.8

How did Cc1ccnc(SCc2cc(=O)c(OC(=O)c3ccc(C)c([N+](=O)[O-])c3)co2)n1 do in these assays?
NR1D1 modulator: 5.6

Results for Cc1nn(-c2ccccc2)c(N2CCCC2)c1/C=C1\N=C(c2ccc(OC(C)C)cc2)OC1=O ?
HNF4A DNA FP: 1.1; NR1D1 modulator: -5.0; TPT1 inhibitor: 43.3*; CSN inh: 0.4; TPT1 inh confirm: 72.6*; RNase T1 inh: 81.4*

How did C=C(C)c1cccc(C(C)(C)NC(=O)NCC2CCCO2)c1 (centres undefined) do in these assays?
HNF4A DNA FP: 2.2; NR1D1 modulator: -5.6; TPT1 inhibitor: 24.6*; CSN inh: 3.5; TPT1 inh confirm: 7.8; RNase T1 inh: 9.2

From PubChem
